Laboratory results reported in ChEMBL document CHEMBL1153263, “3-Acrylamide-4-aryloxyindoles: synthesis, biological evaluation and metabolic stability of potent and selective EP3 receptor antagonists” (Bioorg Med Chem Lett, 2009).

What was measured:
[1] = target: T1, Prostaglandin E2 receptor EP3 subtype (Homo sapiens, UniProt P43115); assay: Displacement of [3H]PGE2 from human EP3 receptor at 20 uM in presence of normal buffer
T1 sequence (P43115 whole entry): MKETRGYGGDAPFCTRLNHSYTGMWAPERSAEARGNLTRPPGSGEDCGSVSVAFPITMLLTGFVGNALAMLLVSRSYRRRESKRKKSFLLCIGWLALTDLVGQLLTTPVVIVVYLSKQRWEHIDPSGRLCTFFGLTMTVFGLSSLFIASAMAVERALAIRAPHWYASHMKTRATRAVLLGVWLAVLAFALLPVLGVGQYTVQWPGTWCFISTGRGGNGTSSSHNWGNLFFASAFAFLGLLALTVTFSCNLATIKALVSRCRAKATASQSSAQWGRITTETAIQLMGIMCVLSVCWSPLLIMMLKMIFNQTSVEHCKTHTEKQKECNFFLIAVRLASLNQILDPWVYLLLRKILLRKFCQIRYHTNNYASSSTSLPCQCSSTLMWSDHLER

[2] = target: T1, Prostaglandin E2 receptor EP3 subtype; assay: Displacement of [3H]PGE2 from human EP3 receptor at 20 uM in presence of 10% human serum
[3] = target: T2, Prostaglandin E2 receptor EP3 subtype (Homo sapiens) (UniProt P43115); assay: Ratio IC50 for human EP3 receptor in presence of human serum to IC50 for human EP3 in absence of human serum
T2 sequence (whole entry): T1 sequence (P43115 whole entry)

[4] = Metabolic stability in human liver microsome assessed as compound remaining at 5 uM after 30 mins; format: ADME; details: liver microsomes, read-out: Stability
How it was run: (§1)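 Liver microsomes at 0.8 mg/mL protein incubated with compound at 5 µM. Percent parent remaining after 30 min measured by LC–MS/MS.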

[5] = Metabolic stability in rat liver microsome assessed as compound remaining at 5 uM after 30 mins; format: ADME; details: liver microsomes, read-out: Stability; how it was run: as §1
[6] = Metabolic stability in dog liver microsome assessed as compound remaining at 5 uM after 30 mins; format: ADME, Canis lupus familiaris; details: liver microsomes, read-out: Stability; how it was run: as §1
[7] = Antiplatelet activity against rat platelet assessed as platelet aggregation; format: functional, cell-based
[8] = Antiplatelet activity against human platelet assessed as platelet aggregation; format: functional, cell-based
Mus musculus = assay: Plasma concentration in NMRI mouse at 2 mg/kg, iv; format: ADME, organism-based; design: dose 2 mg/kg, route intravenous; details: in vivo
How it was run: (§2)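 Mouse iv exposure screen. Plasma and brain concentrations sampled 15 min after dosing.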

Brain = assay: Brain concentration in NMRI mouse at 2 mg/kg, iv; format: ADME, organism-based; design: dose 2 mg/kg, route intravenous; details: in vivo; how it was run: as §2
[9] = target: Prostaglandin E2 receptor EP2 subtype (Homo sapiens, UniProt P43116); assay: Displacement of radioligand from EP2 receptor
Prostaglandin E2 receptor EP2 subtype, sequence (P43116 whole entry): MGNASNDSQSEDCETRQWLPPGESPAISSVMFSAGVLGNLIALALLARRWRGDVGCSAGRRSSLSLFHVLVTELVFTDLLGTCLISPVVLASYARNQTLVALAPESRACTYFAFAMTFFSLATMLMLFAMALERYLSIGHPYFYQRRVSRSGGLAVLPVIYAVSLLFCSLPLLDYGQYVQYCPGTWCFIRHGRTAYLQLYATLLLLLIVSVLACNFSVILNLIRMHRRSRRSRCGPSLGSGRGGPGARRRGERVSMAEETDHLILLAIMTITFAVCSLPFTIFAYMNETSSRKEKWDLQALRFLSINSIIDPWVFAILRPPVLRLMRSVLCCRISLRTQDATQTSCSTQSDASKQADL

[10] = target: Prostaglandin E2 receptor EP4 subtype (Homo sapiens, UniProt P35408); assay: Displacement of radioligand from EP4 receptor
Prostaglandin E2 receptor EP4 subtype, sequence (P35408 whole entry): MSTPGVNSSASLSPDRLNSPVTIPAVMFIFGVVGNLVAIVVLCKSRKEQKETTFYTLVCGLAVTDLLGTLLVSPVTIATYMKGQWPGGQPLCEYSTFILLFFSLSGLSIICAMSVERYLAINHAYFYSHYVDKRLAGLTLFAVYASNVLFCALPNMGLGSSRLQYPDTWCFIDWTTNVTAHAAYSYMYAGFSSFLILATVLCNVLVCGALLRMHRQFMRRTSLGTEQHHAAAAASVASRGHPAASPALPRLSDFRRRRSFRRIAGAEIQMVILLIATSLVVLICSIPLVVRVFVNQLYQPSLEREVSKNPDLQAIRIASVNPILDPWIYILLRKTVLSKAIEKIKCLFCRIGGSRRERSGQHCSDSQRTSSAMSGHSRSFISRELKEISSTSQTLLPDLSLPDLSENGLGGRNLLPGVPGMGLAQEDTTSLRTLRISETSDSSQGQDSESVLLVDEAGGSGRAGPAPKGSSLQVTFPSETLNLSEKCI

Prostacyclin receptor = Prostacyclin receptor (Homo sapiens, UniProt P43119); assay: Displacement of radioligand from IP receptor
Prostacyclin receptor, sequence (P43119 whole entry): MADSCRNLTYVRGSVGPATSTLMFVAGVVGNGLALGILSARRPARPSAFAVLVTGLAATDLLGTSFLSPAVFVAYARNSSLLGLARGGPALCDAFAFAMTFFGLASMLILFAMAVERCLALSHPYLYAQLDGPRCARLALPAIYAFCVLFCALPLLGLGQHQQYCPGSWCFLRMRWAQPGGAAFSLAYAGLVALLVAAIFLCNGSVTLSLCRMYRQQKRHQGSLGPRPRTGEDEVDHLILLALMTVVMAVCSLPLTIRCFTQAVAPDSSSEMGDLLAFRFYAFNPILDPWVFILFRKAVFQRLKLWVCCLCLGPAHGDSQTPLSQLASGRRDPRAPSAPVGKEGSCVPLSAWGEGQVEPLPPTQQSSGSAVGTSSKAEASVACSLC

[11] = target: Prostaglandin F2-alpha receptor (Homo sapiens, UniProt P43088); assay: Displacement of radioligand from FP receptor
Prostaglandin F2-alpha receptor, sequence (P43088 whole entry): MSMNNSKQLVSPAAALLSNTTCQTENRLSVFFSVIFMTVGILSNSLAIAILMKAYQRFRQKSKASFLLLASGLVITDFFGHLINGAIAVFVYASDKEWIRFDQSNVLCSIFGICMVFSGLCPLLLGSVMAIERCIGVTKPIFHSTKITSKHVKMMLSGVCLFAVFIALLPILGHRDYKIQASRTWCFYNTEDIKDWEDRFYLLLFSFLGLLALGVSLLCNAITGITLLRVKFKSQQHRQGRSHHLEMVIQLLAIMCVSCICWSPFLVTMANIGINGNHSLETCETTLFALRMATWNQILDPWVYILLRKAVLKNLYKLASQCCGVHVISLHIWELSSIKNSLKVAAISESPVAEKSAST

[12] = Metabolic stability in mouse liver microsome assessed as compound remaining at 5 uM after 30 mins; format: ADME; details: liver microsomes, read-out: Stability; how it was run: as §1
[13] = Metabolic stability in monkey liver microsome assessed as compound remaining at 5 uM after 30 mins; format: ADME, Macaca mulatta; details: rhesus monkey, liver microsomes; read-out: Stability; how it was run: as §1
[14] = target: T3, Prostaglandin E2 receptor EP1 subtype (Homo sapiens, UniProt P34995); assay: Displacement of radioligand from EP1 receptor
T3 sequence (P34995 whole entry): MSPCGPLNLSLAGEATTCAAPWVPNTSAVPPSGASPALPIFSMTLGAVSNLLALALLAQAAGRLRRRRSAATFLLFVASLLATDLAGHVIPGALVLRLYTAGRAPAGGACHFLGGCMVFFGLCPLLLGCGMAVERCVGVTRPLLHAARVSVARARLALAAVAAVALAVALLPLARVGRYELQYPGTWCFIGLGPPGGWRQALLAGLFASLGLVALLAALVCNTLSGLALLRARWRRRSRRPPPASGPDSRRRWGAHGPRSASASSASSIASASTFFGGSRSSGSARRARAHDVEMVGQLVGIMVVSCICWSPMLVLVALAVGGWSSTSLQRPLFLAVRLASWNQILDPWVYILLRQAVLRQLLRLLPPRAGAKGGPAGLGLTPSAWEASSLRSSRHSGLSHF

[15] = target: T1, Prostaglandin E2 receptor EP3 subtype; assay: Antagonist activity at human EP3-2 receptor expressed in CHOK1 cells; format: functional, cell-based, CHO-K1
How it was run: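 Stably transfected CHO-K1 cells expressing hEP3II, plated at 10⁵ cells/well and cultured overnight at 37 °C, 5% CO2. Washed with PBS, pre-incubated 30 min at 37 °C in serum-free medium with 1 mM IBMX. Stimulated with PGE2 (5×10⁻⁹ M) plus forskolin (5×10⁻⁶ M) ± compound (10⁻⁴–10⁻¹³ M) for 10 min at 37 °C. cAMP measured by EIA; EC50 from sigmoid non-linear regression.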

Row | IC50 [1] | IC50 [2] | Ratio IC50 [3] | remaining at 0.5 h, 5 µM [4] | remaining at 0.5 h, 5 µM [5] | remaining at 0.5 h, 5 µM [6] | EC50 [7] | EC50 [8] | Cp (Mus musculus) | Drug uptake (Brain) | IC50 [9] | IC50 [10] | IC50 (Prostacyclin receptor) | IC50 [11] | remaining at 0.5 h, 5 µM [12] | remaining at 0.5 h, 5 µM [13] | IC50 [14] | EC50 [15] | Compound
1 | 0.0092 µM | 0.028 µM | 3.1 | 91.2% | 32% | 90.4% | 0.0116 µM | 0.0081 µM | 1.518 µg/mL | 29.1 ng/mL | – | – | – | – | – | – | – | – | Cn1cc(/C=C/C(=O)NS(=O)(=O)c2cc(F)c(F)cc2F)c2c(Oc3ccc4ccccc4c3)cccc21
2 | 0.0074 µM | 0.0159 µM | 2.1 | 63.6% | 24.6% | 69.7% | 0.0128 µM | – | 3.42 µg/mL | 55.7 ng/mL | 12.5 µM | 12.5 µM | 1.88 µM | 3.59 µM | 62% | 59% | 1.42 µM | – | Cn1cc(/C=C/C(=O)NS(=O)(=O)c2ccc(F)c(F)c2)c2c(Oc3ccc4ccccc4c3)cccc21
3 | 0.0118 µM | 0.0237 µM | 2 | 74.7% | 30.6% | 104% | – | – | – | – | 9.6 µM | 14.6 µM | – | 1.97 µM | 69% | 53.8% | 3.86 µM | 0.0261 µM | Cn1cc(/C=C/C(=O)NS(=O)(=O)c2ccc(F)c(F)c2)c2c(Oc3ccc(Cl)cc3Cl)cccc21
